The subject of assay [1] is SW-620. The assay can be described thus: Cytotoxicity against human SW620 cells after 48 hrs […]. It is filed as functional. Particulars: SW-620, 48 h. An outline of the steps: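 SW620 human colorectal tumor cells were exposed to a range of concentrations for 48 h. Cells were counted and GI50 was derived from growth inhibition.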
Assay [2] has as its system SW-620. Description: Induction of ROS generation in human SW620 cells at 20 uM after 2 hrs relative to control. It is filed as functional. An outline of the steps: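 SW620 cells were treated for 2 h. Intracellular ROS was read fluorimetrically with the DCF-DA probe (excitation 485 nm, emission 535 nm) and compared with DMSO-treated cells.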
In assay [3] the test system is HCT-116. The assay can be described thus: Cytotoxicity against human HCT116 cells after 48 hrs by WST1 assay. Format: functional, cell-based.
In assay [4] the test system is DLD-1. The assay can be described thus: Cytotoxicity against human DLD1 cells after 48 hrs by WST1 assay. Format: functional, cell-based. (In general: Tetrazolium dyes change colour on reduction, which living cells bring about.)
The subject of assay [5] is SW-620. The assay can be described thus: Induction of apoptosis in human SW620 cells assessed as late apoptotic cells at 10 uM by annexin-V/propidium iodide staining. It is filed as functional. The essentials: (§1)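 SW620 cells were treated for 48 h with or without 1 mM NAC. Cells were stained with annexin V and propidium iodide, and the apoptotic distribution was determined by flow cytometry.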

For assay [6], the system named is SW-620. The assay can be described thus: Induction of apoptosis in human SW620 cells assessed as late apoptotic cells at 20 uM by annexin-V/propidium iodide staining. It is filed as functional. The essentials:
as §1

The test system of assay [7] is SW-620. The assay can be described thus: Induction of apoptosis in human SW620 cells assessed as late apoptotic cells at 10 uM by annexin-V/propidium iodide staining in presence of N-acetyl-cysteine. Format: functional. The essentials:
as §1

Assay [8] relates to SW-620. The assay can be described thus: Induction of apoptosis in human SW620 cells assessed as PARP degradation at 10 uM by fluorescence microscopy. It is filed as functional, cell-based.
In assay [9] the test system is SW-620. The assay can be described thus: Induction of apoptosis in human SW620 cells assessed as caspase 3 activation at 10 uM by fluorescence microscopy. It is filed as functional, cell-based.
The test system of assay [10] is SW-620. Description: Induction of apoptosis in human SW620 cells assessed as PARP degradation at 10 uM by fluorescence microscopy in presence of N-acetyl-cysteine. Format: functional, cell-based.
Assay [11] has as its system SW-620. Description: Induction of apoptosis in human SW620 cells assessed as caspase 3 activation at 10 uM by fluorescence microscopy in presence of N-acetyl-cysteine. Format: functional, cell-based.
The subject of assay [12] is SW-620. Description: Induction of apoptosis in human SW620 cells assessed as decrease in mitochondrial membrane potential after 6 to 12 hrs. Format: functional, cell-based. The essentials: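 Mitochondrial membrane potential in SW620 cells was followed as the red:green ratio (A590:A520) over 6–12 h of treatment.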
For assay [13], the system named is SW-620. The assay can be described thus: Induction of apoptosis in human SW620 cells assessed as release of mitochondrial cytochrome c release to cytosol upto 48 hrs. It is filed as functional, cell-based. The essentials:
(§2)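 SW620 cells were treated for the indicated time intervals. Cytosolic and membrane fractions were separated by subcellular fractionation, and Bax and cytochrome c levels in each fraction were read by Western blot.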

The test system of assay [14] is SW-620. The assay can be described thus: Induction of apoptosis in human SW620 cells assessed as increase in translocation of Bax to cytosol upto 48 hrs. Format: functional, cell-based. The conditions noted are these: in the assay text read “to membrane fraction” for “to cytosol”. An outline of the steps: as §2
In assay [15] the test system is SW-620. The assay can be described thus: Induction of cell cycle arrest in human SW620 cells assessed as accumulation at G2/M phase at 10 uM after 15 hrs by propidium iodide cytofluorimetric analysis. It is filed as functional, cell-based.
For assay [16], the system named is MCF-10A. Description: Induction of cell cycle arrest in human MCF10A cells assessed as accumulation at G0/G1 phase at 10 uM after 15 hrs by propidium iodide cytofluorimetric analysis. It is filed as functional, cell-based.
Assay [17] concerns MDA-MB-231 (Homo sapiens). The assay can be described thus: Induction of apoptosis in human MDA-MB-231 cells assessed as change in cell morphology at 10 uM by fluorescence microscopy.
The test system of assay [18] is MDA-MB-231 (Homo sapiens). The assay can be described thus: Induction of apoptosis in human MDA-MB-231 cells assessed as change in cell morphology at 10 uM by fluorescence microscopy in presence of N-acetyl-cysteine.
Assay [19] has as its system MDA-MB-231. Description: Induction of ROS generation in human MDA-MB-231 cells at 20 uM by fluorescence microscopy in presence of N-acetyl-cysteine. It is filed as functional, cell-based.

Activity calls are given as the source filed them. The calls are words filed in the database; no cut-off is given here.

By GI50 is commonly meant the concentration at which growth is held to half of that of the control. A high value points to less potent growth inhibition.

`COc1cc(/C=C/C(=O)C(C)(C)C(=O)/C=C/c2ccc(O)c(OC)c2)ccc1O` registered a concentration for 50% growth inhibition (GI50) in assay [1] of 7 µM.

With `O=C(/C=C(O)/C=C/c1ccccc1O)/C=C/c1ccccc1O`, the “fold change (FC)” value in [2] worked out at 1.5. Halving of growth in assay [1] (GI50) required 35 µM.

The compound `COc1cc(/C=C/C(=O)CC(=O)/C=C/c2ccc(O)c(OC)c2)ccc1O` [CURCUMIN] showed a GI50 in [1] of 32 µM.

As to `CC(=O)/C=C/c1ccccc1O`, the “fold change (FC)” value in [2] came to 1.5.

Turning to `CC(C)C(=O)/C=C/c1ccccc1O`, the “fold change (FC)” value in assay [2] stood at 1.5.

As to `CC(=O)C(C)(C)C(=O)/C=C/c1ccccc1O`, in [2], the “fold change (FC)” value worked out at 1.5. For the same compound, in [1], the GI50 came out at 40 µM.

For the compound `CC(=O)/C=C(O)/C=C/c1ccccc1O`, the “fold change (FC)” value in [2] came out at 1.5.

Turning to `CC(C)(C(=O)/C=C/c1ccccc1O)C(=O)/C=C/c1ccccc1O`, the “fold change (FC)” value in [2] came to 1.5. For the same compound, in assay [1], the GI50 is 7 µM. Moreover, the outcome in [3], in assay [4], in assay [8], in [9], in assay [12] and in assay [13] was Active. Also, the outcome in [14], in [15], in assay [16] and in [17] was Active. Besides, the Activity in assay [5] came to 73.53%; in [6], 78.77%; in assay [7], 24.25%. Moreover, the result in assay [10], in assay [11] and in assay [18] was inactive.

Regarding `O=C/C=C/c1ccccc1O` [2-HYDROXYCINNAMALDEHYDE], the “fold change (FC)” value in assay [2] is reported as 1.5. Moreover, halving of growth in assay [1] (GI50) required 15 µM. Further, in assay [19], the outcome was inactive.

These data come from ChEMBL document CHEMBL1641448, “2-Hydroxycurcuminoid induces apoptosis of human tumor cells through the reactive oxygen species-mitochondria pathway” (2011).
